Compound activity (PubChem)
Calb FLC = C. albicans growth modulation with fluconazole; C. albicans CaCi-2 (fluconazole-resistant clinical isolate) + fluconazole, Alamar Blue growth, 48 h; growth inhibition, % (concentration not given with the values); actives 0.57% (n = 300,000); AID 1979;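 active = growth inhibition above about 58% in most replicates, limit read from the data, passing the limit was not always enough; inconclusive = exactly half the replicates above a set limit; inactive = most replicates below a set limit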;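 note: all wells also contain fluconazole at 8 µg/ml as a sub-toxic cotreatment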
UCH37 inh = inhibitors of human deubiquitinating enzyme UCH37 | inhibition, % (concentration not given with the values) | purified proteasome/UCH37, Ub-AMC cleavage fluorescence | Q9Y5K5 | actives 0.33% (n = 330,000);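 active = mean inhibition over replicate wells above about 20%, limit read from the data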
Target sequence (Q9Y5K5 whole entry, looked up): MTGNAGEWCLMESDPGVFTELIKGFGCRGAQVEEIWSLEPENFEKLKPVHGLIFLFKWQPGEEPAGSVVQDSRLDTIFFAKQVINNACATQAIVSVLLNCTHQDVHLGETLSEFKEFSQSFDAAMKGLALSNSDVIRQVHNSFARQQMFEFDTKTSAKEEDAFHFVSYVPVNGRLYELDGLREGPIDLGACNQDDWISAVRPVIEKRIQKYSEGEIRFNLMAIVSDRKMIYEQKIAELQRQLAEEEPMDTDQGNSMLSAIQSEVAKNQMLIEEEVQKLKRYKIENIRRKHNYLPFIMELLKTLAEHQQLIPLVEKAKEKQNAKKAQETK
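Material: Human UCH37 enzyme supplied as purified proteasome complex | Schedule: 30 min compound-proteasome preincubation then 25 min substrate reaction, room temperature | Detection: AMC fluorescence from Ub-AMC cleavage, excitation 355 nm, emission 460 nm | Benchmarks: Wells without proteasome as full block, compound-free enzyme plus substrate as uninhibited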
NALP1 inh = inhibitors of NALP1 inflammasome in yeast | S. cerevisiae NALP1/ASC/caspase-1 growth, X-gal OD620, 72 h | inhibition, % at 10 µM | actives 0.61% (n = 280,000); in the data active = inhibition mostly above about 24%, no sharp cut-off; inactive = mostly below about 32%
NALP3 yeast inh = inhibitors of NALP3 inflammasome in yeast; Yeast reconstituted NLRP3/ASC/caspase-1, beta-gal luminescence, 24 h; inhibition, % at 10 µM; actives 0.39% (n = 330,000);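 active = inhibition of 50% or more; inactive = inhibition below 50%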
ALR H2O2 inh = blocks human ALR sulfhydryl oxidase activity; P55789; purified ALR, DTT oxidation, H2O2 HRP-luminol luminescence; inhibition, % (no concentration beside the values); actives 3.8% (n = 290,000); AID 485317;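 active = mean replicate inhibition above about 79%, with every replicate also reaching it, limit read from the data; inconclusive = only one of the two criteria met; inactive = mean below limit and not every replicate reaching it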
Target sequence (P55789 whole entry, looked up): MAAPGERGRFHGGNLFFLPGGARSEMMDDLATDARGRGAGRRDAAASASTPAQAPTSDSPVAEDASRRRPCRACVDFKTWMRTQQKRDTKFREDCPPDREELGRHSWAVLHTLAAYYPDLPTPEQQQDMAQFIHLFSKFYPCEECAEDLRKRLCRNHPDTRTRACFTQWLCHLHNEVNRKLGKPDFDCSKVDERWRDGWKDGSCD
ATG4B inhibitor = blocks human ATG4B protease cleavage of LC3 substrate; actives 0.51% (n = 340,000); ATG4B cleavage of LC3-PLA2, NBD-HPC fluorescence, 1 h; inhibition, % at 8.33 µM; in the data active = inhibition above about 40%
Numbers stand for hits; . = inactive; ? = inconclusive; / = not tested or not shown. A selection: hits, their analogues and other compounds. The true share with any hit is near 4.8%.

SMILES | Calb FLC | UCH37 inh | NALP1 inh | NALP3 yeast inh | ALR H2O2 inh | ATG4B inhibitor
COc1ccccc1CNC(=O)CSC1=NCCS1 | . | . | . | . | 98.8 | .
Cc1ccccc1C(=O)ON=Cc1c(N2CCOCC2)n(C)c2ccccc12 | / | . | / | / | / | /
Cc1ccc(NC(=O)CSc2ncc3ccccn23)cc1 | . | . | . | . | 99.2 | .
Cc1ccc(C=Nn2c(C)nnc2C)s1 | / | . | / | / | / | /
CC(NC(=O)/C(C#N)=C/c1ccc(N2CCOCC2)cc1)c1ccccc1 (configuration not stated) | . | . | . | . | . | .
CCOC(=O)C(=NO)C(C)=NNC(C)=O | / | . | / | / | / | /
O=C(C1CC1)N1CCN=C1SCc1ccc(F)cc1 | . | . | . | . | 100 | .
CC(=NNC(=O)CNC(=O)c1ccc(F)cc1)c1ccco1 | / | . | / | / | / | /
O=C(O)c1ccc2nc(-c3ccccc3)sc2c1 | . | . | . | . | / | .
COCCN=c1scc(-c2ccco2)n1/N=C/c1ccc(O)c(O)c1O | / | / | . | . | 99.2 | .
COc1ccc(/C=N/Nc2nc3ccccc3o2)cc1O | . | / | . | . | 99.4 | .
CC1=NN(C(N)=S)C(=O)C1N=Nc1ccc(C)cc1C (configuration not stated) | . | . | . | . | 94.1 | /
Cc1ccc(/C=N/NC(=O)CNC(=O)c2cccs2)o1 | . | / | . | . | . | .
Cc1c(C(=O)c2ccc(Cl)cc2[N+](=O)[O-])c2ccccn2c1CCC#N | . | . | . | . | 95.5 | .
Cc1cc(-c2cc(C(=O)O)c3ccccc3n2)c(C)s1 | 80 | . | . | . | . | .
COc1ccc(Cn2c(-c3ccc(OC)cc3)n[nH]c2=S)cc1 | . | . | . | . | 95 | .
CN(C)S(=O)(=O)c1ccc(C(=O)NC(=O)CSc2ccccc2)cc1 | . | . | / | . | . | .
COc1cc(C2Oc3cc(C4Oc5cc(O)cc(O)c5C(=O)C4O)ccc3OC2CO)ccc1O (configuration not stated) | / | . | . | . | . | .
CC(=NNC(=O)c1cccs1)c1ccco1 | / | . | / | / | / | /
O=C1Oc2ccccc2C(=O)/C1=C\N1CCN(c2ccccc2)CC1 | . | . | . | . | 97.2 | .
Cc1ccc(Nc2nnc(SCC(=O)NC(Cc3c[nH]c4ccccc34)C(=O)O)s2)cc1 (configuration not stated) | . | . | . | . | 94 | .
Cc1csc(Nc2ccccc2)[n+]1C | . | . | . | . | 98 | .
CCc1ccc(S(=O)(=O)N2CC(=O)Nc3ccccc32)cc1 | . | . | . | . | . | .
CSc1nc(NCCN(C)C)c2sc3nc(-c4ccco4)c4c(c3c2n1)CCC4 | / | . | / | / | / | .
COc1ccc(C(=O)Nc2ccc3c(c2)nc2n3CCSC2)cc1 | . | . | . | . | 99 | .
SMILES | Calb FLC | UCH37 inh | NALP1 inh | NALP3 yeast inh | ALR H2O2 inh | ATG4B inhibitor
Clc1ccc(C=NN2CCN(Cc3ccccc3Cl)CC2)cc1 | / | . | / | / | / | /
Cc1sc2nc(CSCC(=O)N(C)CC(=O)Nc3ccc(F)cc3)[nH]c(=O)c2c1C | . | . | / | . | 99 | .
CCCOc1ccc(C(=O)NNC(=S)NC(=O)c2ccco2)cc1 | 78 | . | . | . | . | .
Cc1oc(-c2cccs2)nc1CS(=O)CC(=O)NCCCOC(C)C (configuration not stated) | . | . | . | . | 99 | .
O=C(C[n+]1ccccc1)NN=Cc1ccccc1[N+](=O)[O-] | / | . | / | / | / | /
COc1ccc(-c2nc(CS(=O)CC(=O)NCCN3CCCCC3C)c(C)o2)cc1OC (configuration not stated) | . | . | . | . | 100 | .
CC1=NCCN1S(=O)(=O)c1c(C(C)C)cc(C(C)C)cc1C(C)C | . | . | 28 | . | . | .
Cc1ccc(OCC(=O)NNC(=S)NC(=O)c2ccc(Br)o2)c(C)c1 | . | . | . | . | 98.3 | .
Cc1cc(C(=O)NN=C/C=C/c2ccccc2)n[nH]1 | / | . | / | / | / | /
O=c1c2ccccc2nc(SCc2nnc(-c3ccccc3Br)o2)n1-c1ccccc1 | . | . | . | . | . | 45
O=C(COc1cccc2cccnc12)NN=Cc1ccc(O)cc1 | / | . | / | / | / | /
COc1cccc(NC(=S)NNC(=O)CCn2cc([N+](=O)[O-])cn2)c1 | . | . | . | . | 83 | .
Cc1c(/C=C2\NC(=O)NC2=O)c2ccccc2n1C | . | . | . | . | 98 | .
CC(=NNC(=O)Cc1ccc(F)cc1)c1ccc(F)cc1 | / | . | / | / | / | /
Cc1ccccc1N1CCN(C2CCCN(C(=O)c3cnsn3)C2)CC1 (configuration not stated) | . | . | . | . | 86 | .
CC(C)CCNC(=O)CCCOc1ccccc1 | . | . | . | . | . | .
O=S(=O)(Nc1ccc(O)cc1)c1cccc2cccnc12 | . | . | . | . | 101 | .
CCOC(=O)C1(C)/C(=N/Nc2ccc(Cl)cc2)C(=O)C(=O)N1c1ccccc1 (configuration not stated) | . | . | . | . | 99 | .
CC1CCCCN1C(=O)CSCC(=O)Nc1nc(-c2cccs2)cs1 (configuration not stated) | . | . | . | . | . | .
O=[N+]([O-])c1ccccc1S(=O)(=O)Oc1ccc(C=Nn2cnnc2)cc1 | / | . | / | / | / | /
Cn1c(=O)c2cc(S(=O)(=O)NCCC(=O)Nc3ccc(Cl)cc3)ccc2n(C)c1=O | . | . | . | . | / | .
N#Cc1c(-c2ccco2)nc(SCC(=O)Nc2cccc(Cl)c2)[nH]c1=O | . | . | . | . | 99 | .
CCOC(=O)c1ccc(-c2ccc(C=NNC(=O)c3cncc(Br)c3)o2)cc1 | / | . | / | / | / | /
Cc1occc1-c1nnc(SCC(=O)c2ccccc2)n1CC1CCCO1 (configuration not stated) | . | . | . | . | 98 | .
Brc1ccc(-c2csc(-c3c[nH]c4ccccc34)n2)cc1 | . | . | . | . | . | .
SMILES | Calb FLC | UCH37 inh | NALP1 inh | NALP3 yeast inh | ALR H2O2 inh | ATG4B inhibitor
Cc1ccc(NC(=O)COc2ccc(C=NNC(=O)c3cccnc3)cc2)cc1C | / | . | / | / | / | /
CC1C(C#N)=C(SCC(N)=O)NC2=C1C(=O)CC(C)(C)C2 (configuration not stated) | . | . | . | . | . | .
COc1cccc(C=NN2CCOCC2)c1O | / | . | / | / | / | /
Cc1nc(Nc2ccc(S(N)(=O)=O)cc2)sc1C(=O)Nc1ccccc1 | . | 21.4 | . | . | . | .
COc1ccc(-n2cc(-c3ccc(OC)c(OC)c3)[nH]c2=S)cc1 | . | / | . | . | / | .
N#Cc1ccc(C(=O)Nc2nnc(-c3cccs3)o2)cc1 | . | . | . | . | . | .
Cc1nnc(NN=Cc2ccc([N+](=O)[O-])cc2)n1N | / | . | / | / | / | /
COc1ccc(CCn2c(-c3ccc(Cl)cc3)n[nH]c2=S)cc1OC | . | . | 33 | . | . | .
Cn1ncc(S(=O)(=O)Cc2ccccc2)c(Cl)c1=O | . | / | 107.5 | . | / | .
Cc1nc2ccccc2c(=O)n1N=Cc1ccc(O)cc1 | / | . | / | / | / | /
COc1cc(C2NC(=O)CS2)cc(OC)c1OC (configuration not stated) | . | . | . | . | / | .
